The results in this text go back to ChEMBL document CHEMBL4342468, “Evolution of a 4-Benzyloxy-benzylamino Chemotype to Provide Efficacious, Potent, and Isoform Selective PPARα Agonists as Leads for Retinal Disorders” (J Med Chem, 2020).

The test system of data set [1] is Rattus norvegicus. The data set can be described thus: Protection against STZ-induced diabetic retinopathy Brown Norway rat model assessed as reduction in vascular leakage by measuring retinal vascular permeability at 25 mg/kg, ip administered daily for 4 weeks starting at 2 weeks post STZ challenge measured per mg of total retinal protein by Evan blue dye based assay (reference value: 0.090 +/- 0.015 microg). It is filed as functional. The gist of the method: (§1)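 Male Brown Norway rats aged 8 weeks (legend: 7–8 weeks) made diabetic with STZ 55 mg/kg i.p.; blood glucose >350 mg/dl at day 3. Starting 2 weeks after STZ, daily i.p. compound or same-volume vehicle for 4 weeks. Under ketamine/xylazine, Evans blue 30 mg/ml at 1 µl/g given i.v. via femoral vein and circulated 2 h. Perfusion with 1% paraformaldehyde in citrate buffer, pH 4.2, at 37°C. Retina extracted in formamide 18 h at 70°C, ultracentrifuged, A620 read. Dye amount from a standard curve, normalized to total protein. Groups compared by Student's t-test, mean ± SD.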

Data set [2] in a line: Toxicity in STZ-induced diabetic retinopathy Brown Norway rat model assessed as liver weight at 25 mg/kg, ip administered daily for 4 weeks starting at 2 weeks post STZ challenge relative to body weight (reference value: 4.36 +/- 0.37%). It is filed as organism-based. The note with it: in vivo.
Data set [3] in a line: Toxicity in STZ-induced diabetic retinopathy Brown Norway rat model at 25 mg/kg, ip administered for 1 month starting at 2 weeks post STZ challenge. It is filed as organism-based. The note with it: in vivo, 336 h.
The target in data set [4] is Voltage-gated inwardly rectifying potassium channel KCNH2 (Homo sapiens, UniProt Q12809). The data set can be described thus: Inhibition of human ERG stably expressed in CHOK1 cells assessed as tail current amplitude at 0.1 to 10 uM incubated for 5 mins measured after deploarization to +20 mV for 2s followed by 1s pulse to -40 mV with holding potential of -80 mV by Qpatch clamp assay. The data set is classed as cell-based. The gist of the method:
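Whole-cell automated patch clamp at room temperature. CHO-K1 cells were detached with trypsin and held in serum-free medium. Intracellular solution was KCl/EGTA/MgATP/HEPES at pH 7.2; extracellular solution was NaCl/KCl/CaCl2/glucose/HEPES at pH 7.4, applied first for 5 min. Compound given at 0.1, 1 and 10 μM in rising order, 5 min each, on the same cell. Percent inhibition taken from tail current before and after compound. E-4031 reference. Run in duplicate.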
For orientation: In patch-clamp work, channel activity is measured electrically.

A short description of data set [5]: Half life in human pooled liver microsomes preincubated for 5 mins prior to addition of NADPH-regenerating system and measured up to 60 mins by HPLC-MS/MS analysis. It is filed as ADME, Microsome. Particulars: 1 h; call rule not given here. For orientation: Microsomes from liver hold many membrane-bound enzymes, among them those of drug oxidation.
Data set [6] addresses T1, Peroxisome proliferator-activated receptor alpha (Homo sapiens, UniProt Q07869).
T1 sequence (Q07869 whole entry): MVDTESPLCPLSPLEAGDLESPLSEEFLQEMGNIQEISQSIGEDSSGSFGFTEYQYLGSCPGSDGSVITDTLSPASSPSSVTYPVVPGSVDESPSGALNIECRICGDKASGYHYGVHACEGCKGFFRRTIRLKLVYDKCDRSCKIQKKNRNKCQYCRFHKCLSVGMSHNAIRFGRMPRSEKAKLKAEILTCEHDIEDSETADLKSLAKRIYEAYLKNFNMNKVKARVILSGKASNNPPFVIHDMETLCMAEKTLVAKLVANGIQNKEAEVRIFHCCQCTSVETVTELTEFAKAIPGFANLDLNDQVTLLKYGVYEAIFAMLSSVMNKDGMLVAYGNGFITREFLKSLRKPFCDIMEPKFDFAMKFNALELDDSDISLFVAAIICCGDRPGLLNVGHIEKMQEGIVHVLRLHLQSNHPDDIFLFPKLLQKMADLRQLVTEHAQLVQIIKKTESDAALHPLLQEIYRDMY
The data set can be described thus: Binding affinity to PPARalpha in human MIO-M1 cells assessed as increase in thermal stability preincubated for 3 hrs followed by exposure to 45.5 degree C for 10 mins by CETSA. It is filed as cell-based. The gist of the method:
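Human retinal Müller glial MIO-M1 cells grown in DMEM with 10% FBS. They were then heated at Tagg(75) for 10 min. Lysis used cold PBS with 0.1% Triton X-100 and protease inhibitors, and unstable protein was removed by centrifugation. Soluble PPARα was quantified by anti-PPARα immunoblot, normalized to loading control, and EC50 fitted. Single experiment, duplicate.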

The target in data set [7] is T2, Peroxisome proliferator-activated receptor alpha (Homo sapiens) (UniProt Q07869).
T2 sequence (whole entry): T1 sequence (Q07869 whole entry)
The data set can be described thus: Binding affinity to His tagged PPARalpha LBD (unknown origin) expressed in Escherichia coli Rosetta (DE3) assessed as change in entropy at 25 degree C by isothermal titration calorimetry. In general terms: Isothermal titration calorimetry measures the heat released or taken up as one component is titrated into another.

Data set [8] deals with T1, Peroxisome proliferator-activated receptor alpha.
In the next data set the target is hERG (KCNH2) (Homo sapiens, UniProt Q12809). The experiment in a line: Inhibition of human ERG stably expressed in CHOK1 cells assessed as tail current amplitude at 10 uM incubated for 5 mins measured after deploarization to +20 mV for 2s followed by 1s pulse to -40 mV with holding potential of -80 mV by Qpatch clamp assay relative to control. It is filed as cell-based. The note with it: CHO-K1 cells stably expressing human ERG. In outline: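 Whole-cell automated patch clamp at room temperature on CHO-K1 cells stably carrying human hERG cDNA. Holding potential -80 mV; tail current evoked by 2 s step to +20 mV then 1 s to -40 mV.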

Data set [9] has as its target T3, Peroxisome proliferator-activated receptor gamma (Homo sapiens, UniProt P37231).
T3 sequence (P37231 whole entry): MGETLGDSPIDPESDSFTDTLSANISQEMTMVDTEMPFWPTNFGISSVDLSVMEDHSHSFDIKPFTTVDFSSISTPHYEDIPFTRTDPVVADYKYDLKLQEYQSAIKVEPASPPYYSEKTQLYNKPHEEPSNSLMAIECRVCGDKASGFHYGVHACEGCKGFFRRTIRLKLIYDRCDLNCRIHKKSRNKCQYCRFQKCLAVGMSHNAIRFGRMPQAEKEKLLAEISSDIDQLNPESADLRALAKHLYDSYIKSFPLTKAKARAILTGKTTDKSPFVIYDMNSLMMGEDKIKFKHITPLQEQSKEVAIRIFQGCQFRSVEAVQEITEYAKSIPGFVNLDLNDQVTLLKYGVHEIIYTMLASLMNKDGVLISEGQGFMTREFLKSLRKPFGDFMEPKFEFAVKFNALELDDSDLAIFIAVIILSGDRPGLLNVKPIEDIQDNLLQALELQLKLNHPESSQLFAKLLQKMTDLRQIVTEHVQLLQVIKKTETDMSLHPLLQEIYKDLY
The experiment in a line: Agonist activity at human PPARgamma expressed in nonhuman mammalian cells assessed as increase in receptor transcriptional activity incubated for 22 to 24 hrs by luciferase reporter gene assay. It is filed as cell-based. In outline:
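Reporter cells (nonhuman mammalian, engineered PPAR receptor with luciferase linked to response promoter) pre-incubated 4–6 h at 37 °C, 5% CO2 in medium with 10% charcoal-stripped FBS. Medium replaced with compound-containing screening medium, 22–24 h at 37 °C, then luciferase detection reagent, luminescence read. Multi-point dose-response for EC50; mean ± SEM of at least two separate experiments in triplicate.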

Data set [10] concerns the target T4, Peroxisome proliferator-activated receptor delta (Homo sapiens, UniProt Q03181).
T4 sequence (Q03181 whole entry): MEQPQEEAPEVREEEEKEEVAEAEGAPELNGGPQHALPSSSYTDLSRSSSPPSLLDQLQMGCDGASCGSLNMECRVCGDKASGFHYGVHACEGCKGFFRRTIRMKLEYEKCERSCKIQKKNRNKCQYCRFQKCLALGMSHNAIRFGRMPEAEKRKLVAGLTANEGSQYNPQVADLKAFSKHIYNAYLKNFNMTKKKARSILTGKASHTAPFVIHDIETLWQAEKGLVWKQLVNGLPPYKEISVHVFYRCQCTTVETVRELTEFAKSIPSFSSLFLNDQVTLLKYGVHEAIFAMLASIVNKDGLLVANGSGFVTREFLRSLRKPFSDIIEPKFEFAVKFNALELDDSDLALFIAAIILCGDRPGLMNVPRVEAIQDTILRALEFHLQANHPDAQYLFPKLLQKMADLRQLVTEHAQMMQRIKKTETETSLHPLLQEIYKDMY
The experiment in a line: Agonist activity at human PPARdelta expressed in nonhuman mammalian cells assessed as increase in receptor transcriptional activity incubated for 22 to 24 hrs by luciferase reporter gene assay. It is filed as cell-based.

For the next data set, the system named is 661W. The data set can be described thus: Cytotoxicity against mouse 661W cells assessed as cell death at 200 uM incubated for overnight by colorimetric enzyme coupled LDH assay. It is filed as cell-based.
Data set [11] is described as follows: Half life in Sprague Dawley rat pooled liver microsomes preincubated for 5 mins prior to addition of NADPH-regenerating system and measured up to 60 mins by HPLC-MS/MS analysis. It is filed as ADME, Microsome. Particulars: 1 h.
The target of data set [12] is T2, Peroxisome proliferator-activated receptor alpha (Homo sapiens). The data set can be described thus: Agonist activity at human PPARalpha expressed in nonhuman mammalian cells assessed as maximal increase in receptor transcriptional activity incubated for 22 to 24 hrs by luciferase reporter gene assay relative to GW590735. It is filed as cell-based.
Data set [13] has the same target. The experiment in a line: Binding affinity to His-tagged PPARalpha LBD (unknown origin) expressed in Escherichia coli Rosetta (DE3) assessed as change in enthalpy at 25 degree C by isothermal titration calorimetry.
Data set [14] in a line: Stability in human pooled liver microsomes preincubated for 5 mins prior to addition of NADPH-regenerating system and measured up to 60 mins by HPLC-MS/MS analysis. The data set is classed as ADME, Microsome. Particulars: 1 h. In outline:
(§2)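 Compound pre-incubated 5 min at 37 °C with pooled liver microsomes in phosphate buffer, pH 7.4. NADPH-generating system then added; samples taken at 0, 15, 30, 45 and 60 min and quenched in acetonitrile/methanol. […] References: propranolol, imipramine, verapamil, terfenadine. Run in duplicate.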

A short description of data set [15]: Stability in Sprague Dawley rat pooled liver microsomes preincubated for 5 mins prior to addition of NADPH-regenerating system and measured up to 60 mins by HPLC-MS/MS analysis. The data set is classed as ADME, Microsome. The note with it: 1 h. The gist of the method:
as §2

The subject of data set [16] is Rattus norvegicus. The data set can be described thus: Protection against STZ-induced diabetic retinopathy Brown Norway rat model assessed as reduction in vascular leakage by measuring retinal vascular permeability at 23 mg/kg, ip administered daily for 4 weeks starting at 2 weeks post STZ challenge measured per mg of total retinal protein by Evan blue dye based assay (reference value: 0.090 +/- 0.015 microg). The data set is classed as functional. In outline: as §1

Data set [17] is described as follows: Toxicity in STZ-induced diabetic retinopathy Brown Norway rat model assessed as liver weight at 23 mg/kg, ip administered daily for 4 weeks starting at 2 weeks post STZ challenge relative to body weight (reference value: 4.36 +/- 0.37%). The data set is classed as organism-based. Particulars: in vivo.

Chain of hERG (KCNH2) (Q12809 whole entry): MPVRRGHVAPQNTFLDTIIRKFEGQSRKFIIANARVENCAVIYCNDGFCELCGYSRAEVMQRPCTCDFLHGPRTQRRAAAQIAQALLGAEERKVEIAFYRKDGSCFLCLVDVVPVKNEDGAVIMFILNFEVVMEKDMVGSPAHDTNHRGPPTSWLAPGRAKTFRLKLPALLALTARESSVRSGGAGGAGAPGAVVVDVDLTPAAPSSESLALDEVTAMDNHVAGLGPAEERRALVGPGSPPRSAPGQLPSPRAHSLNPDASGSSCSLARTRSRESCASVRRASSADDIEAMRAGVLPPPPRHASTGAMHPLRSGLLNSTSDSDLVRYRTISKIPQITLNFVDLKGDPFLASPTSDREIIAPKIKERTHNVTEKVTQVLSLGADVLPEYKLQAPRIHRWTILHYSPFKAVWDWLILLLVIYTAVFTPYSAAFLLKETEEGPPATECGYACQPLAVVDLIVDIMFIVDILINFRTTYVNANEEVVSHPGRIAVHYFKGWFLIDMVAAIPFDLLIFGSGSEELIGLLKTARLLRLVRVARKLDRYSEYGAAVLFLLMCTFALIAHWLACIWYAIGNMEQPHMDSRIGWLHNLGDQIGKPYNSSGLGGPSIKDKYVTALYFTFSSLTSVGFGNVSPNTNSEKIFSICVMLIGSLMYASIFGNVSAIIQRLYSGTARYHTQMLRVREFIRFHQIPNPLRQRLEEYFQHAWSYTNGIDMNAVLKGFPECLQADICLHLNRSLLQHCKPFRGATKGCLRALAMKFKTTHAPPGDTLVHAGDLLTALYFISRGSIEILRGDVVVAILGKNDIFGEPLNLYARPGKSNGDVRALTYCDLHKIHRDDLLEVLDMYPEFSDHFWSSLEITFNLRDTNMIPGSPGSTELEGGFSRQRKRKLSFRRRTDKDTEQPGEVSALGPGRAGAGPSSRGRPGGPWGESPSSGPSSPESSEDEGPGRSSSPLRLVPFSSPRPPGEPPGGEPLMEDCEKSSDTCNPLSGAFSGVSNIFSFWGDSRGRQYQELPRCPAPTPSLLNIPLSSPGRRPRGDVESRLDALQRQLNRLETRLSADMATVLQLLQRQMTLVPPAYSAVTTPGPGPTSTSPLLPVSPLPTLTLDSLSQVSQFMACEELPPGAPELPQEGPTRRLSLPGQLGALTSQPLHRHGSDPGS
Chain of Voltage-gated inwardly rectifying potassium channel KCNH2 (Q12809 whole entry): as above

Turning to `COc1ccc(COc2ccc(CNc3cccc(C(=O)O)c3)cc2)cc1`, the Activity is 0.062 µg in the data set with Rattus norvegicus [1], 4.68% in [2], “Non-Toxic” in [3] and “Non-Toxic” in the data set on 661W. Further, the “inhibition (INH)” value in [4] was “Not Active”. Moreover, the t1/2 in data set [5] and in [11] was greater than 60 min throughout. In addition, the concentration giving a half-maximal response (EC50) – broadly, the concentration that produces a half-maximal response – was 300 nM in data set [6], 4430 nM in [8], greater than 100 µM in data set [9] and greater than 100 µM in data set [10]. In data set [7], the -TdeltaS amounted to 5.71 kcal/mol. Besides, the inhibition (as a rule, the share of the control response that was lost under treatment) at 5 min, 10 µM on hERG (KCNH2) was 10%.
Take `O=C(O)c1cccc(NCc2ccc(OCc3ccc(F)cc3)cc2)c1`: in data set [7], the -TdeltaS was determined as 0.98 kcal/mol. The fold change (FC) in [12] stood at 1.3. Moreover, the concentration giving a half-maximal response (EC50) in [9] and in data set [10] was greater than 100 µM in each case. Further, the deltaH in data set [13] was -8.18 kcal/mol.
As to `Cc1cc(CNc2cccc(C(=O)O)c2)ccc1OCc1ccc(F)cc1`, the Stability entry in data set [14] and in data set [15] was “Stable” each time. For the same compound, the figures for the EC50 in data set [6] and in data set [8] were 93 nM and 37 nM, respectively. The -TdeltaS in data set [7] was -1.65 kcal/mol. For the same compound, the inhibition at 5 min, 10 µM at hERG (KCNH2) is 10%.
In the case of `CC(C)(Oc1ccc(C(=O)c2ccc(Cl)cc2)cc1)C(=O)O` [FENOFIBRIC ACID], the results for the Activity (in the data set with Rattus norvegicus [16]; in data set [17]) were 0.059 µg and 5.79%, respectively.
